Values belong to the molecule of their own block, whether it stands above or below them. Active and inactive are the calls of the source. The calls are words filed in the database; no cut-off is given here.
Legend:
A-431 = assay: cells; format: functional, cell-based; conditions: Homo sapiens, A-431, 72 h;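 further: antiproliferative activity measured with an MTT assay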
A549 [1] = assay: cells; format: functional, cell-based; conditions: Homo sapiens, A549, 72 h
[2] = Toxicity in human A549 cells xenografted BALB/c nude mouse assessed as effect on body weight at 30 mg/kg, ig administered every 2 days for 19 days; format: organism-based; conditions: in vivo, po
Outline: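 Female six-week-old BALB/c nude mice received 2.0 × 10^6 A549 cells subcutaneously. Dosing began at mean tumor size 200-400 mm3. 21 mice were randomized to vehicle (water, 30 mL/kg) or drug (30 mg/kg), both intragastric, every 2 days for 19 days. Body weight was recorded. Tumors were caliper-measured twice weekly (V = length × width²/2) and weighed at the end.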

A549 [3] = assay: Induction of apoptosis in human A549 cells assessed as late apoptotic cells at 8 uM after 72 hrs by FITC-annexin V/propidium iodide-double staining based flow cytometry (reference value: 6.59%); format: functional
A549 [4] = assay: Cytotoxicity against human A549 cells assessed as reduction in intracellular ATP levels at 8 uM after 24 hrs by luciferase-luciferin based assay; format: functional, cell-based
Outline: (§1)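 A549 cells were plated at 4000 per well and allowed to settle 12 h. They were then exposed to compound or DMSO for 24 h or 72 h. Medium was removed and reconstituted luciferase-luciferin reagent added. Luminescence was read within 1 min and converted to ATP concentration from a reference plot. Each concentration was run in quadruplicate.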

A549 [5] = assay: Cytotoxicity against human A549 cells assessed as effect on intracellular ATP levels at 0 to 2 uM after 24 hrs by luciferase-luciferin based assay; format: functional, cell-based
Outline: as §1

A549 [6] = assay: Induction of apoptosis in human A549 cells assessed as early apoptotic cells at 8 uM after 72 hrs by FITC-annexin V/propidium iodide-double staining based flow cytometry (reference value: 9.38%); format: functional
A549 [7] = assay: Antitumor activity against human A549 cells xenografted in BALB/c nude mouse assessed as tumor necrosis at 30 mg/kg, ig administered every 2 days for 19 days by hematoxylin/eosin-staining based histological analysis; format: functional, organism-based
A549 [8] = assay: Induction of apoptosis in human A549 cells assessed as early apoptotic cells at 1 uM after 72 hrs by FITC-annexin V/propidium iodide-double staining based flow cytometry (reference value: 9.38%); format: functional
[9] = target: Epidermal growth factor receptor (Homo sapiens, UniProt P00533, T790M)
Sequence of Epidermal growth factor receptor (Homo sapiens, UniProt P00533, T790M) (P00533 25-1210 T790M limits assumed): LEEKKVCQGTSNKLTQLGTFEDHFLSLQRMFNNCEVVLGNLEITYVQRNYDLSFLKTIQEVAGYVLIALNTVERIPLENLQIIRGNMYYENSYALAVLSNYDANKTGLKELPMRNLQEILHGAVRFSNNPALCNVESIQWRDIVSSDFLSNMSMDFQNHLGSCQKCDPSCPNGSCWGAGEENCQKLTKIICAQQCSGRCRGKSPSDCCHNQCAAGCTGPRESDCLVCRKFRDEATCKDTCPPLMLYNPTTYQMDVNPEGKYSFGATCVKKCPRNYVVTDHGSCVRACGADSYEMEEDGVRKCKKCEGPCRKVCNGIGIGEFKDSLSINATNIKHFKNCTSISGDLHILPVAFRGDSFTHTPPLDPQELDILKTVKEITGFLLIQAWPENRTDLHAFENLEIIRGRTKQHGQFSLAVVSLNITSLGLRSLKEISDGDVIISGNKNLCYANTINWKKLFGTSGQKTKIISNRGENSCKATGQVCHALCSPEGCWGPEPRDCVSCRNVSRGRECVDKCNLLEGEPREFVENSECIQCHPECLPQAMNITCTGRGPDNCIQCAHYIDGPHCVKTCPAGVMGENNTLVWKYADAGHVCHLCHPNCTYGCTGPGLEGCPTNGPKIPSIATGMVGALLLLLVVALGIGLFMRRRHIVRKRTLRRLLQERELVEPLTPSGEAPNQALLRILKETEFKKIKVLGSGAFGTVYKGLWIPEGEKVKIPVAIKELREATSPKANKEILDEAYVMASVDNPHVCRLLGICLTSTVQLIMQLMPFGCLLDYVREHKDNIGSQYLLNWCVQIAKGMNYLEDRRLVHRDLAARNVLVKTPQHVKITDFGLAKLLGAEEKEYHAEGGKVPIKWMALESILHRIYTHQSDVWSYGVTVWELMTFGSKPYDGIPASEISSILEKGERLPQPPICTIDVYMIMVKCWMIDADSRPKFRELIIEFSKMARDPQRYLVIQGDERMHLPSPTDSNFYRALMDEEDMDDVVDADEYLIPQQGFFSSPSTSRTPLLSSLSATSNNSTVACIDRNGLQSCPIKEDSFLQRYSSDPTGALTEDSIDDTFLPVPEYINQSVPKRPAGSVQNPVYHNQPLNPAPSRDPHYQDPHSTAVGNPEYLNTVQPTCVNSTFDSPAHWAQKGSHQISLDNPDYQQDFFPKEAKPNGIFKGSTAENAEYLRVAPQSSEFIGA

A549 [10] = assay: Induction of apoptosis in human A549 cells assessed as early apoptotic cells at 4 uM after 72 hrs by FITC-annexin V/propidium iodide-double staining based flow cytometry (reference value: 9.38%); format: functional
L929 = assay: Cytotoxicity against mouse L929 cells assessed as cell growth inhibition after 72 hrs by MTT assay; format: cell-based; conditions: L929, 72 h
A549 [11] = assay: Induction of apoptosis in human A549 cells assessed as late apoptotic cells at 1 uM after 72 hrs by FITC-annexin V/propidium iodide-double staining based flow cytometry (reference value: 6.59%); format: functional
A549 [12] = assay: Induction of apoptosis in human A549 cells assessed as late apoptotic cells at 4 uM after 72 hrs by FITC-annexin V/propidium iodide-double staining based flow cytometry (reference value: 6.59%); format: functional
in vitro = conditions: mouse, L929 cells
[13] = target: Receptor tyrosine-protein kinase erbB-2 (Homo sapiens, UniProt P04626); assay: Inhibition of wild type human N-terminal His-tagged HER2 cytoplasmic domain (676 to 1255 residues) expressed in baculovirus expression system after 1 hr in presence of ULight-labeled peptide substrate and ATP by LANCE ultra kinase assay
Sequence of Receptor tyrosine-protein kinase erbB-2 (P04626 whole entry, the tested form may be a part): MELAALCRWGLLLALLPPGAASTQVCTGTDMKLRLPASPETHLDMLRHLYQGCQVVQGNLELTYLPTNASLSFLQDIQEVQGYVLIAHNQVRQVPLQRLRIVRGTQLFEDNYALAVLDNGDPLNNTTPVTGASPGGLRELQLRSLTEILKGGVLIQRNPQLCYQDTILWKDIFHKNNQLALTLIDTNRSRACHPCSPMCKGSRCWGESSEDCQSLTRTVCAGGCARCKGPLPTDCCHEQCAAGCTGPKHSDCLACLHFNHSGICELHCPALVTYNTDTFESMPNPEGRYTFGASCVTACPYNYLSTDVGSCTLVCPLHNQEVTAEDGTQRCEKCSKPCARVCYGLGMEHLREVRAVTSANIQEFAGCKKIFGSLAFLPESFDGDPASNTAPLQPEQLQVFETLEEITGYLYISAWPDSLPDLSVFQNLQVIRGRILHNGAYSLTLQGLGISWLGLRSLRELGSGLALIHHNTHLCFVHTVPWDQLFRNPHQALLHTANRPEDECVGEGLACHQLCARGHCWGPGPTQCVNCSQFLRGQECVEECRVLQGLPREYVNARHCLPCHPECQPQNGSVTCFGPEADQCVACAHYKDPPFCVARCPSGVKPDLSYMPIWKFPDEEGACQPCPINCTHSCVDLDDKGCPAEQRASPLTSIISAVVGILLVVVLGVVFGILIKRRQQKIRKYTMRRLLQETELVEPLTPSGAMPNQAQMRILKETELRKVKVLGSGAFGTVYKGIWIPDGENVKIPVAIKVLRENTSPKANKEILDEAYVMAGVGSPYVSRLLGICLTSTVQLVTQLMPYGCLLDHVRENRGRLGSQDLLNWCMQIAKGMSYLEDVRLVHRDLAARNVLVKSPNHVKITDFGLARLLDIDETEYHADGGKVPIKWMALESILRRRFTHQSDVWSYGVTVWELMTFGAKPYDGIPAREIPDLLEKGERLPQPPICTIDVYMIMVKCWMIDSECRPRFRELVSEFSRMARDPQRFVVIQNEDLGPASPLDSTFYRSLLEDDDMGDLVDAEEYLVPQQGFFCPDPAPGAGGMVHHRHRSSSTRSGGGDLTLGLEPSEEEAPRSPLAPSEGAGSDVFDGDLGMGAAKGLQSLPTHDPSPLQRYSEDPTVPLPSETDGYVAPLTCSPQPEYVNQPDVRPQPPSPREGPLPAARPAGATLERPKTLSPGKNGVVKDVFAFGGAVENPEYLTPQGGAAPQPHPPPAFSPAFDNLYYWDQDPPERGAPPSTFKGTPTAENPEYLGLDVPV

A549 [14] = assay: animal or person; format: functional, Homo sapiens; conditions: Mus musculus, A549, po, read-out: TGI
A549 [15] = assay: Induction of apoptosis in human A549 cells after 72 hrs by FITC-annexin V/propidium iodide-double staining based flow cytometry; format: functional, cell-based
[16] = target: Epidermal growth factor receptor (Homo sapiens, UniProt P00533)
Sequence of Epidermal growth factor receptor (Homo sapiens, UniProt P00533) (P00533 whole entry): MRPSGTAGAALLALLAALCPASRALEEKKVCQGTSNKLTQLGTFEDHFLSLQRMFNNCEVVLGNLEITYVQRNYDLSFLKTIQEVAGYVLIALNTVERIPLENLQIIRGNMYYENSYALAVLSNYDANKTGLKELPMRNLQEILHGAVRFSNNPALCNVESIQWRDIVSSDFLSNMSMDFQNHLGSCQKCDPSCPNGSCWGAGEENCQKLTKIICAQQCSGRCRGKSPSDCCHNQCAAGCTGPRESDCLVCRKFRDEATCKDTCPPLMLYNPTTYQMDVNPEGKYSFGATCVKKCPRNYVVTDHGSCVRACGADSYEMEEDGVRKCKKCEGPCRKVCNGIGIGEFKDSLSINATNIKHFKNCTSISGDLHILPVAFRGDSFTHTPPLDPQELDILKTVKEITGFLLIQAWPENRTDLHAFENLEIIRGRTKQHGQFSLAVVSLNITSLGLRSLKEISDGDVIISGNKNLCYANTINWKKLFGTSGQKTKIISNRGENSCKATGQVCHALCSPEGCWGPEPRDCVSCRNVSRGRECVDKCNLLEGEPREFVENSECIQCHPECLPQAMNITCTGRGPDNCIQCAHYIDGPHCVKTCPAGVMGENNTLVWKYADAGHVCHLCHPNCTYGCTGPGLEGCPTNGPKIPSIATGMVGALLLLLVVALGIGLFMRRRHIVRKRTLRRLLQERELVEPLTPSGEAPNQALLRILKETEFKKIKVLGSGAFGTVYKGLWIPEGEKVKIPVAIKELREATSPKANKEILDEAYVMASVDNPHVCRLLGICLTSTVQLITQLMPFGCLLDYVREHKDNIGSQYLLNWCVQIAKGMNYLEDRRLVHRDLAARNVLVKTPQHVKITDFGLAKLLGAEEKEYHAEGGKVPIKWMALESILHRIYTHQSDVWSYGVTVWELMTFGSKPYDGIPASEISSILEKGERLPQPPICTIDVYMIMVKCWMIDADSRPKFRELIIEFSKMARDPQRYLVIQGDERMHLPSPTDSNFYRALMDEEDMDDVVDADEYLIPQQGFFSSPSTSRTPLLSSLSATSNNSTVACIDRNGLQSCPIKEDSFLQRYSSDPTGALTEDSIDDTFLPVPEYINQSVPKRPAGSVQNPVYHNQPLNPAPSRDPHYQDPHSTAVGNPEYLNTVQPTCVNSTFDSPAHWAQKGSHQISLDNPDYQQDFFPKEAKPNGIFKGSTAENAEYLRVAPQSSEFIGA

A549 [17] = assay: Cytotoxicity against human A549 cells assessed as depletion of intracellular ATP levels at 2 uM after 72 hrs by luciferase-luciferin based assay; format: functional, cell-based
Outline: as §1

A549 [18] = assay: Cytotoxicity against human A549 cells assessed as effect on intracellular ATP levels at 6 uM after 24 hrs by luciferase-luciferin based assay; format: functional, cell-based
Outline: as §1

A549 [19] = assay: Cytotoxicity against human A549 cells assessed as depletion of intracellular ATP levels at 8 uM after 72 hrs by luciferase-luciferin based assay; format: functional, cell-based
Outline: as §1

IC50 (A-431): 2.23 µM | IC50 (A549 [1]): > 50 µM
SMILES: C#Cc1cccc(Nc2ncnc3cc(OC)c(OCCCN4CCNCCNCC4)cc23)c1

IC50 (A-431): 18.8 µM | IC50 (A549 [1]): > 50 µM
SMILES: CCc1cc(Br)ccc1Nc1ncnc2cc(OC)c(OCCCN3CCNCCNCC3)cc12

IC50 (A-431): 1.05 µM | IC50 (A549 [1]): 14.7 µM
SMILES: COc1cc2ncnc(Nc3cccc(Br)c3)c2cc1OCCCN1CCNCCNCCNCC1

IC50 (A-431): 1.56 µM | IC50 (A549 [1]): 37.3 µM
SMILES: COc1cc2ncnc(Nc3cccc(C(F)(F)F)c3)c2cc1OCCCN1CCNCCNCC1

IC50 (A-431): 1.12 µM | IC50 (A549 [1]): > 50 µM
SMILES: COc1cc2ncnc(Nc3cccc(Cl)c3)c2cc1OCCCN1CCNCCNCC1

IC50 (A-431): 6.37 µM | IC50 (A549 [1]): > 50 µM
SMILES: COc1cc2ncnc(Nc3ccc(C#N)cc3F)c2cc1OCCCN1CCNCCNCCNCC1

IC50 (A-431): 1.11 µM | IC50 (A549 [1]): 28.6 µM
SMILES: C#Cc1cccc(Nc2ncnc3cc(OC)c(OCCCN4CCNCCNCCNCC4)cc23)c1

IC50 (A-431): 1.95 µM | IC50 (A549 [1]): 15.7 µM
SMILES: COc1cc2ncnc(Nc3cccc(C(F)(F)F)c3)c2cc1OCCCN1CCNCCNCCNCC1

IC50 (A-431): 5.65 µM | IC50 (A549 [1]): > 50 µM
SMILES: CCc1cc(Br)ccc1Nc1ncnc2cc(OC)c(OCCCN3CCNCCNCCNCC3)cc12

IC50 (A-431): 2.21 µM | IC50 (A549 [1]): 26.2 µM
SMILES: COc1cc2ncnc(Nc3cccc(I)c3)c2cc1OCCCN1CCNCCNCC1

Further lines, the molecule ahead of its results:

SMILES: COc1cc2ncnc(Nc3cccc(Cl)c3)c2cc1OCCCN1CCNCCNCCNCC1
IC50 (A-431): 1.42 µM | IC50 (A549 [1]): 27.1 µM

SMILES: COc1cc2ncnc(Nc3ccc(Cl)cc3Cl)c2cc1OCCCN1CCNCCNCCNCC1
IC50 (A-431): 4.38 µM | IC50 (A549 [1]): 23.8 µM

SMILES: COc1cccc(Nc2ncnc3cc(OC)c(OCCCN4CCNCCNCCNCC4)cc23)c1
IC50 (A-431): 3.21 µM | IC50 (A549 [1]): > 50 µM

SMILES: COc1cc2ncnc(Nc3ccc(F)c(Cl)c3)c2cc1OCCCN1CCOCC1 [GEFITINIB]
Activity [2]: Non-Toxic | Activity (A549 [3]): 7.05% | Activity (A549 [4]): Active | Activity (A549 [5]): inactive | Activity (A549 [6]): 20.72%

SMILES: COc1cc2ncnc(Nc3ccc(F)c(Br)c3)c2cc1OCCCN1CCNCCNCC1
IC50 (A-431): 1.06 µM | IC50 (A549 [1]): 34.3 µM

SMILES: COc1cc2ncnc(Nc3ccc(F)c(Br)c3)c2cc1OCCCN1CCNCCNCCNCC1
IC50 (A-431): 1.58 µM | IC50 (A549 [1]): 11.8 µM

SMILES: COc1cc2ncnc(Nc3ccc(Br)cc3F)c2cc1OCCCN1CCNCCNCCNCC1
IC50 (A-431): 1.84 µM | IC50 (A549 [1]): 15.2 µM

SMILES: COc1cc2ncnc(Nc3ccc(OCc4cccc(F)c4)c(Cl)c3)c2cc1OCCCN1CCNCCNCCNCC1
Activity (A549 [7]): Active | Activity (A549 [8]): 6.25% | IC50 [9]: 0.0165 µM | Activity (A549 [10]): 54.62% | Activity [2]: Non-Toxic | IC50 (A-431): 0.958 µM | Activity (A549 [3]): 7.94% | Activity (A549 [4]): Active | IC50 (L929): 2.74 µM | Activity (A549 [11]): 11.16% | Activity (A549 [12]): 4.36% | inhibition at 72 h, 1 µM (in vitro): 37.6% | IC50 [13]: 0.0021 µM | inhibition in vivo at 30 mg/kg (A549 [14]): 44.2% | Activity (A549 [15]): Dose-dependent effect | IC50 [16]: 0.0014 µM | Activity (A549 [17]): Active | Activity (A549 [5]): inactive | Activity (A549 [6]): 81.53% | IC50 (A549 [1]): 3.4 µM

SMILES: COc1cc2ncnc(Nc3ccc(C#N)cc3F)c2cc1OCCCN1CCNCCNCC1
IC50 (A-431): 12.7 µM | IC50 (A549 [1]): > 50 µM

SMILES: COc1cc2ncnc(Nc3ccc(Cl)cc3Cl)c2cc1OCCCN1CCNCCNCC1
IC50 (A-431): 4.08 µM | IC50 (A549 [1]): 44.2 µM

SMILES: COc1cc2ncnc(Nc3cccc(Br)c3)c2cc1OCCCN1CCNCCNCC1
IC50 (A-431): 2.32 µM | IC50 (A549 [1]): 34.3 µM

SMILES: COc1cc2ncnc(Nc3cccc(I)c3)c2cc1OCCCN1CCNCCNCCNCC1
IC50 (A-431): 2.54 µM | IC50 (A549 [1]): 14.5 µM

SMILES: COc1cc2ncnc(Nc3ccc(Cl)c(C(F)(F)F)c3)c2cc1OCCCN1CCNCCNCC1
IC50 (A-431): 2.98 µM | IC50 (A549 [1]): 6.23 µM

SMILES: COc1cc2ncnc(Nc3ccc(F)c(Cl)c3)c2cc1OCCCN1CCNCCNCC1
IC50 (A-431): 1.31 µM | IC50 [16]: 0.0083 µM | IC50 (A549 [1]): > 50 µM

SMILES: COc1cc2ncnc(Nc3ccc(Br)cc3F)c2cc1OCCCN1CCNCCNCC1
IC50 (A-431): 0.561 µM | IC50 [16]: 0.0282 µM | IC50 (A549 [1]): 16.1 µM

SMILES: COc1cccc(Nc2ncnc3cc(OC)c(OCCCN4CCNCCNCC4)cc23)c1
IC50 (A-431): 8.53 µM | IC50 (A549 [1]): > 50 µM

SMILES: CS(=O)(=O)CCNCc1ccc(-c2ccc3ncnc(Nc4ccc(OCc5cccc(F)c5)c(Cl)c4)c3c2)o1 [LAPATINIB]
Activity (A549 [18]): Active | Activity (A549 [3]): 5.73% | IC50 (L929): 2.05 µM | inhibition at 72 h, 1 µM (in vitro): 35% | Activity (A549 [5]): inactive | Activity (A549 [6]): 52.04% | IC50 (A549 [1]): 3.64 µM

SMILES: COc1cc2ncnc(Nc3cccc(F)c3)c2cc1OCCCN1CCNCCNCCNCC1
IC50 (A-431): 1.86 µM | IC50 (A549 [1]): > 50 µM

SMILES: COc1cc2ncnc(Nc3ccc(OCc4cccc(F)c4)c(Cl)c3)c2cc1OCCCN1CCNCCNCC1
IC50 [9]: 0.0406 µM | IC50 (A-431): 0.442 µM | Activity (A549 [4]): Active | Activity (A549 [19]): Active | IC50 [13]: 0.0096 µM | IC50 [16]: 0.0003 µM | Activity (A549 [5]): inactive | IC50 (A549 [1]): 7.25 µM

SMILES: COc1cc2ncnc(Nc3cccc(F)c3)c2cc1OCCCN1CCNCCNCC1
IC50 (A-431): 7.91 µM | IC50 (A549 [1]): > 50 µM

SMILES: COc1cc2ncnc(Nc3ccc(Cl)c(C(F)(F)F)c3)c2cc1OCCCN1CCNCCNCCNCC1
IC50 (A-431): 1.71 µM | IC50 (A549 [1]): 5.35 µM

SMILES: COc1cc2ncnc(Nc3ccc(F)c(Cl)c3)c2cc1OCCCN1CCNCCNCCNCC1
IC50 (A-431): 1.01 µM | IC50 [16]: 0.0066 µM | IC50 (A549 [1]): 20.2 µM

Source: ChEMBL document CHEMBL4325914, “Design and Evaluation of Potent EGFR Inhibitors through the Incorporation of Macrocyclic Polyamine Moieties into the 4-Anilinoquinazoline Scaffold” (J Med Chem, 2018)
